According to ChEMBL document CHEMBL5329167, “Design, synthesis and evaluation of halogenated phenazine antibacterial prodrugs targeting nitroreductase enzymes for activation” (RSC Med Chem, 2023):
In brackets after ≈: the same amount, converted by molar mass. Activity calls are given as the source filed them. No cut-off for these calls is given here.

Tests used:
[1] = tested on: Staphylococcus aureus; experiment: Antibacterial activity against methicillin-resistant Staphylococcus aureus BAA-44 assessed as bacterial growth inhibition incubated for 16 hrs by CLSI based broth microdilution method; format: functional
How it was run: (§1)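 Broth microdilution per CLSI in LB, eleven two-fold serial dilutions spanning 0.10 to 100 µM. Inoculum ~10⁵ cells/well from fresh log-phase culture (OD₆₀₀ 0.6–0.8). MIC taken as lowest concentration preventing growth after 16 h at 37 °C, read by OD₆₀₀ turbidity. DMSO vehicle control, top 0.5% v/v. At least three independent experiments.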

[2] = tested on: Staphylococcus epidermidis; experiment: Antibacterial activity against Staphylococcus epidermidis 12228 assessed as bacterial growth inhibition incubated for 16 hrs by CLSI based broth microdilution method; format: functional
How it was run: (§2)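 CLSI broth microdilution in LB: eleven 2-fold serial dilutions, 0.10–100 µM. DMSO vehicle/negative control diluted from 0.5% v/v. Wells seeded with ~10⁵ cells from log-phase culture (OD₆₀₀ 0.6–0.8), held 16 h at 37 °C. MIC taken as the lowest concentration preventing growth by OD₆₀₀ turbidity. Minimum three independent experiments.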

[3] = tested on: Streptococcus pneumoniae; experiment: Antibacterial activity against Streptococcus pneumoniae 6303 assessed as bacterial growth inhibition incubated for 16 hrs by CLSI based broth microdilution method; format: functional; how it was run: as §2
[4] = tested on: Enterococcus; experiment: Antibacterial activity against vancomycin-resistant Enterococcus 700221 assessed as bacterial growth inhibition incubated for 16 hrs by CLSI based broth microdilution method; format: functional
How it was run: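 Growth scored by OD₆₀₀ turbidity after 16 h at 37 °C; MIC is the lowest concentration preventing growth. DMSO vehicle control up to 0.5% v/v. Three or more independent experiments.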

[5] = tested on: Staphylococcus epidermidis; experiment: Antibacterial activity against methicillin-resistant Staphylococcus epidermidis 35984 assessed as bacterial growth inhibition incubated for 16 hrs by CLSI based broth microdilution method; format: functional; how it was run: as §1
[6] = tested on: Enterococcus faecalis; experiment: Antibacterial activity against Enterococcus faecalis OG1RF assessed as bacterial growth inhibition incubated for 16 hrs by CLSI based broth microdilution method; format: functional
How it was run: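 Broth microdilution per CLSI in brain-heart infusion: eleven 2-fold dilutions spanning 0.10–100 µM, with DMSO vehicle/negative control topping at 0.5% v/v. Inoculum ~10⁵ cells/well from log-phase culture (OD₆₀₀ 0.6–0.8). 37 °C, 16 h. MIC is the lowest concentration preventing growth, read as OD₆₀₀ turbidity. At least three independent experiments.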

[7] = tested on: Staphylococcus epidermidis; experiment: Antibacterial activity against Staphylococcus epidermidis clinical isolate CL-1 assessed as bacterial growth inhibition incubated for 16 hrs by CLSI based broth microdilution method; format: functional
[8] = Hemolytic activity against red blood cells (unknown origin) at 200 uM; format: toxicity, cell-based, Erythrocyte; details: read-out: Activity
[9] = tested on: Staphylococcus aureus; experiment: Antibacterial activity against Staphylococcus aureus clinical isolate 138 assessed as bacterial growth inhibition incubated for 16 hrs by CLSI based broth microdilution method; format: functional
[10] = tested on: Staphylococcus aureus; experiment: Antibacterial activity against Staphylococcus aureus clinical isolate 156 assessed as bacterial growth inhibition incubated for 16 hrs by CLSI based broth microdilution method; format: functional
[11] = tested on: Staphylococcus aureus; experiment: Antibacterial activity against methicillin-resistant Staphylococcus aureus BAA-1707 assessed as bacterial growth inhibition incubated for 16 hrs by CLSI based broth microdilution method; format: functional; how it was run: as §1
[12] = Metal chelating activity assessed as formation of phenazine-iron complex measured for 1 to 60 mins by UV-vis spectroscopy; details: time 1-60 min
How it was run: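 Compound from a 10 mM DMSO stock diluted in DMSO in a cuvette, alone or with ammonium iron(II) sulfate hexahydrate (10 mM aqueous stock). Spectra of the compound-only cuvette and the iron-containing cuvette are compared by UV-vis spectrometry to judge phenazine–iron(II) complex formation.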

[13] = tested on: Staphylococcus aureus; experiment: Antibacterial activity against Staphylococcus aureus clinical isolate 129 assessed as bacterial growth inhibition incubated for 16 hrs by CLSI based broth microdilution method; format: functional
[14] = tested on: Staphylococcus aureus; experiment: Antibacterial activity against methicillin-resistant Staphylococcus aureus 1707 assessed as zone of inhibition at 10 mM incubated for 16 hrs by agar diffusion assay; format: functional
How it was run: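 Modified Kirby-Bauer disk diffusion. 100 µL MRSA 1707 inoculum (OD₆₀₀ 0.7, ~10⁸ CFU) spread on LB agar and left 30 min. 10 µL of 10 mM DMSO compound solution then pipetted onto the plate. Incubation 16 h at 37 °C; zone of inhibition area (cm²) measured. Three independent experiments.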

[15] = tested on: Staphylococcus aureus; experiment: Antibacterial activity against methicillin-resistant Staphylococcus aureus 1707 assessed as bacterial growth inhibition incubated for 16 hrs by CLSI based broth microdilution method; format: functional; how it was run: as §1
[16] = tested on: Staphylococcus aureus; experiment: Antibacterial activity against Staphylococcus aureus clinical isolate 147 assessed as bacterial growth inhibition incubated for 16 hrs by CLSI based broth microdilution method; format: functional
[17] = Cytotoxicity against HEK293 cells incubated for 48 hrs by MTT assay; format: toxicity, cell-based; details: human
How it was run: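 HEK-293 cells (10⁴/well) in DMEM with 10% FBS, penicillin/streptomycin, settled overnight at 37 °C, 5% CO₂. Medium replaced with compound at 0.10–100 µM (2-fold steps); DMSO as negative control. After 48 h at 37 °C, MTT (5 mg/mL stock) added for 3 h. Formazan dissolved in DMSO, OD read at 570 nm. Eight replicates per treatment.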

[18] = tested on: Staphylococcus aureus; experiment: Antibacterial activity against methicillin-resistant Staphylococcus aureus clinical isolate 1 assessed as bacterial growth inhibition incubated for 16 hrs by CLSI based broth microdilution method; format: functional
[19] = tested on: Staphylococcus aureus; experiment: Antibacterial activity against methicillin-resistant Staphylococcus aureus clinical isolate 2 assessed as bacterial growth inhibition incubated for 16 hrs by CLSI based broth microdilution method; format: functional
[20] = Lipophilicity, LogP of compound in octanol-water mixture incubated for 1 hr by UV-vis spectroscopy; format: physicochemical
How it was run: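 Shake-flask partition: compound in octanol (1% v/v DMSO) mixed with equal volume water, stirred vigorously, left 1 h at room temperature to separate. Octanol-phase concentration measured by UV-Vis at 370 or 380 nm against a serial-dilution standard curve. Water concentration obtained by mass balance; LogP = log10(Coct/Cw). Acetophenone as positive control. Three independent experiments.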

Structure (SMILES)	MIC [1]	MIC [2]	MIC [3]	MIC [4]	MIC [5]	MIC [6]	MIC [7]	hemolysis at 200 µM [8]	MIC [9]	MIC [10]	MIC [11]	Activity [12]	MIC [13]	diameter of the inhibition zone (DIZ) [14]	MIC [15]	MIC [16]	CC50 at 48 h [17]	MIC [18]	MIC [19]	logP at 1 h [20]
CN[C@H](CC(C)C)C(=O)N[C@H]1C(=O)N[C@@H](CC(N)=O)C(=O)N[C@H]2C(=O)N[C@H]3C(=O)N[C@H](C(=O)N[C@H](C(=O)O)c4cc(O)cc(O)c4-c4cc3ccc4O)[C@H](O)c3ccc(c(Cl)c3)Oc3cc2cc(c3O[C@@H]2O[C@H](CO)[C@@H](O)[C@H](O)[C@H]2O[C@H]2C[C@](C)(N)[C@H](O)[C@H](C)O2)Oc2ccc(cc2Cl)[C@H]1O [VANCOMYCIN]	0.3 µM (≈ 0.435 µg/mL)	1.56 µM (≈ 2.26 µg/mL)	0.59 µM (≈ 0.855 µg/mL)	> 100 µM	0.59 µM (≈ 0.855 µg/mL)	1.56 µM (≈ 2.26 µg/mL)	0.59 µM (≈ 0.855 µg/mL)	< 1%												
O=S(=O)(Cc1ccccc1)Oc1c(Br)cc(Br)c2nc3ccccc3nc12	> 100 µM	> 100 µM	> 100 µM	> 100 µM	> 100 µM	> 100 µM	> 100 µM		> 100 µM	> 100 µM	> 100 µM	inactive	> 100 µM	0 cm2	> 100 µM	> 100 µM	> 100 µM			
CC[C@H]1OC(=O)[C@H](C)[C@@H](O[C@H]2C[C@@](C)(OC)[C@@H](O)[C@H](C)O2)[C@H](C)[C@@H](O[C@@H]2O[C@H](C)C[C@H](N(C)C)[C@H]2O)[C@](C)(O)C[C@@H](C)C(=O)[C@H](C)[C@@H](O)[C@]1(C)O [ERYTHROMYCIN]							> 100 µM		> 100 µM	> 100 µM			> 100 µM			37.5 µM (≈ 27.5 µg/mL)		100 µM (≈ 73.4 µg/mL)	18.8 µM (≈ 13.8 µg/mL)	
O=[N+]([O-])c1ccc(CS(=O)(=O)Oc2c(Br)cc(Br)c3nc4c(C(F)(F)F)cc(C(F)(F)F)cc4nc23)cc1	4.69 µM (≈ 3.23 µg/mL)	0.15 µM (≈ 0.103 µg/mL)	0.2 µM (≈ 0.138 µg/mL)	1.56 µM (≈ 1.08 µg/mL)	0.78 µM (≈ 0.538 µg/mL)	0.78 µM (≈ 0.538 µg/mL)		10.4%			1.56 µM (≈ 1.08 µg/mL)	inactive		2.57 cm2	1.56 µM (≈ 1.08 µg/mL)		2.9 µM			
Cc1cccc2nc3c(OS(=O)(=O)Cc4ccccc4)c(Br)c(Cl)c(Br)c3nc12	> 100 µM	> 100 µM	> 100 µM	> 100 µM	> 100 µM	> 100 µM	> 100 µM		> 100 µM	> 100 µM	> 100 µM	inactive	> 100 µM	0 cm2	> 100 µM	> 100 µM	49.6 µM			
NC[C@H]1O[C@H](O[C@H]2[C@H](O)[C@@H](O[C@H]3O[C@H](CO)[C@@H](O)[C@H](N)[C@H]3O)[C@H](N)C[C@@H]2N)[C@H](N)C[C@@H]1O [TOBRAMYCIN]							1.56 µM (≈ 0.729 µg/mL)		12.5 µM (≈ 5.84 µg/mL)	12.5 µM (≈ 5.84 µg/mL)			> 100 µM			6.25 µM (≈ 2.92 µg/mL)		6.25 µM (≈ 2.92 µg/mL)	6.25 µM (≈ 2.92 µg/mL)	
Cc1cccc2nc3c(OS(=O)(=O)Cc4ccc([N+](=O)[O-])cc4)c(Br)c(Cl)c(Br)c3nc12	0.3 µM (≈ 0.18 µg/mL)	0.59 µM (≈ 0.355 µg/mL)	0.15 µM (≈ 0.0902 µg/mL)	0.15 µM (≈ 0.0902 µg/mL)	0.15 µM (≈ 0.0902 µg/mL)	4.69 µM (≈ 2.82 µg/mL)	2.35 µM (≈ 1.41 µg/mL)	< 1%	0.39 µM (≈ 0.235 µg/mL)	0.59 µM (≈ 0.355 µg/mL)	0.1 µM (≈ 0.0602 µg/mL)	Active		0.87 cm2	0.1 µM (≈ 0.0602 µg/mL)	0.59 µM (≈ 0.355 µg/mL)	34.1 µM	0.3 µM (≈ 0.18 µg/mL)	0.3 µM (≈ 0.18 µg/mL)	3.11
O=[N+]([O-])c1ccc(CS(=O)(=O)Oc2c(Br)cc(Br)c3nc4ccccc4nc23)cc1	1.56 µM (≈ 0.863 µg/mL)	4.69 µM (≈ 2.59 µg/mL)	4.69 µM (≈ 2.59 µg/mL)	9.38 µM (≈ 5.19 µg/mL)	4.69 µM (≈ 2.59 µg/mL)	37.5 µM (≈ 20.7 µg/mL)	6.25 µM (≈ 3.46 µg/mL)	< 1%	4.69 µM (≈ 2.59 µg/mL)	6.25 µM (≈ 3.46 µg/mL)	0.78 µM (≈ 0.431 µg/mL)	inactive	6.25 µM (≈ 3.46 µg/mL)	1.13 cm2	0.78 µM (≈ 0.431 µg/mL)	6.25 µM (≈ 3.46 µg/mL)	51.7 µM	3.13 µM (≈ 1.73 µg/mL)	2.35 µM (≈ 1.3 µg/mL)	0.42
